# Assay results reported in ChEMBL document CHEMBL4715736, “Identification of anticancer agents based on the thieno[2,3-b]pyridine and 1H-pyrazole molecular scaffolds” (2016).
# Tests used:
# Format in all cases: functional
# MCF7 = test: Growth inhibition of human MCF7 cells assessed as cell growth at 1 uM incubated for 48 hrs by sulforhodamine B assay relative to control; settings: read-out: Activity
# HCT-15 = test: Growth inhibition of human HCT-15 cells assessed as cell growth at 100 uM incubated for 48 hrs by sulforhodamine B assay relative to control; settings: read-out: Activity
# HCT-116 = test: Growth inhibition of human HCT-116 cells assessed as cell growth at 0.01 uM incubated for 48 hrs by sulforhodamine B assay relative to control; settings: read-out: Activity
# MDA-MB-435 = test: Growth inhibition of human MDA-MB-435 cells assessed as cell growth at 100 uM incubated for 48 hrs by sulforhodamine B assay relative to control; settings: read-out: Activity
# BT-549 [1] = test: Growth inhibition of human BT-549 cells assessed as cell growth at 0.1 uM incubated for 48 hrs by sulforhodamine B assay relative to control; settings: read-out: Activity
# MOLT-4 [2] = test: Growth inhibition of human MOLT-4 cells assessed as cell growth at 1 uM incubated for 48 hrs by sulforhodamine B assay relative to control; settings: read-out: Activity
# IGROV-1 [3] = test: Growth inhibition of human IGROV-1 cells assessed as cell growth at 1 uM incubated for 48 hrs by sulforhodamine B assay relative to control; settings: read-out: Activity
# Hs-578T = test: Growth inhibition of human Hs-578T cells assessed as cell growth at 100 uM incubated for 48 hrs by sulforhodamine B assay relative to control; settings: read-out: Activity
# SK-MEL-28 = test: Growth inhibition of human SK-MEL-28 cells assessed as cell growth at 0.1 uM incubated for 48 hrs by sulforhodamine B assay relative to control; settings: read-out: Activity
# CAKI-1 [4] = test: Growth inhibition of human CAKI-1 cells assessed as cell growth at 0.01 uM incubated for 48 hrs by sulforhodamine B assay relative to control; settings: read-out: Activity
# Method in brief: (§1)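 NCI Developmental Therapeutics Program NCI60 panel. Compounds that were active in the 10 µM one-dose screen went on to dose–response testing. Growth at each concentration is expressed relative to untreated control (100%). GI50 (concentration giving 50% of maximal inhibition of proliferation) and TGI (concentration giving total growth inhibition) were derived from the curves.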
# SNB-75 = test: Growth inhibition of human SNB-75 cells assessed as cell growth at 0.1 uM incubated for 48 hrs by sulforhodamine B assay relative to control; settings: read-out: Activity
# SNB-19 [5] = test: Growth inhibition of human SNB-19 cells assessed as cell growth at 1 uM incubated for 48 hrs by sulforhodamine B assay relative to control; settings: read-out: Activity
# UACC-257 = test: Growth inhibition of human UACC-257 cells assessed as cell growth at 1 uM incubated for 48 hrs by sulforhodamine B assay relative to control; settings: read-out: Activity
# NCI-H460 [6] = test: Growth inhibition of human NCI-H460 cells assessed as cell growth at 0.1 uM incubated for 48 hrs by sulforhodamine B assay relative to control; settings: read-out: Activity
# NCI-H322M = test: Growth inhibition of human NCI-H322M cells assessed as cell growth at 0.01 uM incubated for 48 hrs by sulforhodamine B assay relative to control; settings: read-out: Activity
# M14 = test: Growth inhibition of human M14 cells assessed as cell growth at 0.1 uM incubated for 48 hrs by sulforhodamine B assay relative to control; settings: read-out: Activity
# RPMI-8226 [7] = test: Growth inhibition of human RPMI-8226 cells incubated for 48 hrs by sulforhodamine B assay
# Method in brief: (§2)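 NCI DTP 60-line human tumour panel. Dose-response curves were run only for ligands active in the initial 10 µM screen. GI50 (concentration giving 50% of maximal inhibition of proliferation) and TGI (concentration giving total growth inhibition) were derived from these curves.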
# SR = test: Growth inhibition of human SR cells assessed as cell growth at 0.1 uM incubated for 48 hrs by sulforhodamine B assay relative to control; settings: read-out: Activity
# OVCAR-8 = test: Growth inhibition of human OVCAR-8 cells incubated for 48 hrs by sulforhodamine B assay; method in brief: as §2
# RXF 393 = test: Growth inhibition of human RXF 393 cells assessed as cell growth at 0.01 uM incubated for 48 hrs by sulforhodamine B assay relative to control; settings: read-out: Activity
# SF-539 = test: Growth inhibition of human SF-539 cells incubated for 48 hrs by sulforhodamine B assay; method in brief: as §2
# RPMI-8226 [8] = test: Growth inhibition of human RPMI-8226 cells assessed as cell growth at 100 uM incubated for 48 hrs by sulforhodamine B assay relative to control; settings: read-out: Activity
# IGROV-1 [9] = test: Growth inhibition of human IGROV-1 cells assessed as cell growth at 0.1 uM incubated for 48 hrs by sulforhodamine B assay relative to control; settings: read-out: Activity
# SF-295 = test: Growth inhibition of human SF-295 cells assessed as cell growth at 0.01 uM incubated for 48 hrs by sulforhodamine B assay relative to control; settings: read-out: Activity
# SN12C = test: Growth inhibition of human SN12C cells incubated for 48 hrs by sulforhodamine B assay; method in brief: as §2
# HT-29 [10] = test: Growth inhibition of human HT-29 cells assessed as cell growth at 0.01 uM incubated for 48 hrs by sulforhodamine B assay relative to control; settings: read-out: Activity
# K562 = test: Growth inhibition of human K562 cells assessed as cell growth at 1 uM incubated for 48 hrs by sulforhodamine B assay relative to control; settings: read-out: Activity
# NCI-H460 [11] = test: Growth inhibition of human NCI-H460 cells assessed as cell growth at 100 uM incubated for 48 hrs by sulforhodamine B assay relative to control; settings: read-out: Activity
# HT-29 [12] = test: Growth inhibition of human HT-29 cells assessed as cell growth at 0.1 uM incubated for 48 hrs by sulforhodamine B assay relative to control; settings: read-out: Activity
# SNB-19 [13] = test: Growth inhibition of human SNB-19 cells assessed as cell growth at 0.1 uM incubated for 48 hrs by sulforhodamine B assay relative to control; settings: read-out: Activity
# CAKI-1 [14] = test: Growth inhibition of human CAKI-1 cells assessed as cell growth at 100 uM incubated for 48 hrs by sulforhodamine B assay relative to control; settings: read-out: Activity; method in brief: as §1
# BT-549 [15] = test: Growth inhibition of human BT-549 cells assessed as cell growth at 1 uM incubated for 48 hrs by sulforhodamine B assay relative to control; settings: read-out: Activity
# MOLT-4 [16] = test: Growth inhibition of human MOLT-4 cells assessed as cell growth at 0.01 uM incubated for 48 hrs by sulforhodamine B assay relative to control; settings: read-out: Activity
# OVCAR-5 = test: Growth inhibition of human OVCAR-5 cells assessed as cell growth at 0.1 uM incubated for 48 hrs by sulforhodamine B assay relative to control; settings: read-out: Activity
# SK-MEL-2 = test: Growth inhibition of human SK-MEL-2 cells assessed as cell growth at 0.01 uM incubated for 48 hrs by sulforhodamine B assay relative to control; settings: read-out: Activity
# DU-145 = test: Growth inhibition of human DU-145 cells assessed as cell growth at 0.01 uM incubated for 48 hrs by sulforhodamine B assay relative to control; settings: read-out: Activity; method in brief: as §1
# [17] = read-out: LC50 (the source's name)
compound,measurement,setting,value
Cc1ccc(NC(=O)c2sc3nc4c(cc3c2N)C(=O)CCC4)cc1C,growth at 1 µM,MCF7,18%
same,growth at 100 µM,HCT-15,7%
same,growth at 0.01 µM,HCT-116,99%
same,growth at 100 µM,MDA-MB-435,-46%
same,growth at 0.1 µM,BT-549 [1],108%
same,growth at 1 µM,MOLT-4 [2],82%
same,growth at 1 µM,IGROV-1 [3],51%
same,growth at 100 µM,Hs-578T,17%
same,growth at 0.1 µM,SK-MEL-28,87%
same,growth at 0.01 µM,CAKI-1 [4],96%
same,growth at 0.1 µM,SNB-75,70%
same,growth at 1 µM,SNB-19 [5],37%
same,growth at 1 µM,UACC-257,50%
same,growth at 0.1 µM,NCI-H460 [6],102%
same,growth at 0.01 µM,NCI-H322M,93%
same,growth at 0.1 µM,M14,86%
same,GI50,RPMI-8226 [7],1.43 µM
same,LC50,RPMI-8226 [7],> 100 µM
same,growth at 0.1 µM,SR,108%
same,GI50,OVCAR-8,3.06 µM
same,TGI,OVCAR-8,> 100 µM
same,CC50,OVCAR-8; [17],> 100 µM
same,growth at 0.01 µM,RXF 393,87%
same,GI50,SF-539,0.404 µM
same,CC50,SF-539; [17],> 100 µM
same,growth at 100 µM,RPMI-8226 [8],-9%
same,growth at 0.1 µM,IGROV-1 [9],99%
same,growth at 0.01 µM,SF-295,91%
same,GI50,SN12C,0.675 µM
same,TGI,SN12C,> 100 µM
same,CC50,SN12C; [17],> 100 µM
same,growth at 0.01 µM,HT-29 [10],106%
same,growth at 1 µM,K562,17%
same,growth at 100 µM,NCI-H460 [11],-9%
same,growth at 0.1 µM,HT-29 [12],104%
same,growth at 0.1 µM,SNB-19 [13],88%
same,growth at 100 µM,CAKI-1 [14],22%
same,growth at 1 µM,BT-549 [15],49%
same,growth at 0.01 µM,MOLT-4 [16],103%
same,growth at 0.1 µM,OVCAR-5,87%
same,growth at 0.01 µM,SK-MEL-2,105%
same,growth at 0.01 µM,DU-145,104%
